What was measured:
Nucleic Acid [1] = assay: Ratio of drug level in BALB/c mouse heart to lung at 7.4 MBq, iv after 120 mins by gamma counter; type: ADME, organism-based; details: in vivo, 2 h
Method in brief: (§1)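 Normal BALB/c mice were given the 18F tracer by i.v. injection. Tissues were sampled at 10, 30, 60 and 120 min. Activity is expressed as % injected dose per gram of tissue (n = 12), and organ ratios were taken from these values.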

Lung [2] = assay: Biodistribution in BALB/c mouse lung at 7.4 MBq, iv after 10 mins by gamma counting; type: ADME, organism-based; details: in vivo
Method in brief: (§2)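 Tracer given intravenously to BALB/c mice; animals sampled at 10, 30, 60 and 120 min after injection. Organ radioactivity expressed as percentage of injected dose per gram of tissue (% ID/g), n = 12.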

Nucleic Acid [3] = assay: Ratio of drug level in BALB/c mouse heart to lung at 7.4 MBq, iv after 60 mins by gamma counter; type: ADME, organism-based; details: in vivo, 1 h; method in brief: as §1
Kidney [4] = assay: Biodistribution in BALB/c mouse kidney at 7.4 MBq, iv after 10 mins by gamma counting; type: ADME, organism-based; details: in vivo; method in brief: as §2
Blood [5] = assay: Biodistribution in BALB/c mouse blood at 7.4 MBq, iv after 10 mins by gamma counting; type: ADME, organism-based; details: in vivo; method in brief: as §2
Pancreas [6] = assay: Biodistribution in BALB/c mouse pancreas at 7.4 MBq, iv after 30 mins by gamma counting; type: ADME, organism-based; details: in vivo, 0.5 h; method in brief: as §2
Heart [7] = assay: Biodistribution in BALB/c mouse heart at 7.4 MBq, iv after 10 mins by gamma counting; type: ADME, organism-based; details: in vivo; method in brief: as §2
Lung [8] = assay: Biodistribution in BALB/c mouse lung at 7.4 MBq, iv after 60 mins by gamma counting; type: ADME, organism-based; details: in vivo, 1 h; method in brief: as §2
Kidney [9] = assay: Biodistribution in BALB/c mouse kidney at 7.4 MBq, iv after 120 mins by gamma counting; type: ADME, organism-based; details: in vivo, 2 h; method in brief: as §2
Spleen [10] = assay: Biodistribution in BALB/c mouse spleen at 7.4 MBq, iv after 120 mins by gamma counting; type: ADME, organism-based; details: in vivo, 2 h; method in brief: as §2
Lung [11] = assay: Biodistribution in BALB/c mouse lung at 7.4 MBq, iv after 120 mins by gamma counting; type: ADME, organism-based; details: in vivo, 2 h; method in brief: as §2
Muscle tissue = assay: Biodistribution in BALB/c mouse normal muscle at 7.4 MBq, iv after 120 mins by gamma counting; type: ADME, organism-based; details: in vivo, 2 h; method in brief: as §2
Stomach [12] = assay: Biodistribution in BALB/c mouse stomach at 7.4 MBq, iv after 120 mins by gamma counting; type: ADME, organism-based; details: in vivo, 2 h; method in brief: as §2
Stomach [13] = assay: Biodistribution in BALB/c mouse stomach at 7.4 MBq, iv after 60 mins by gamma counting; type: ADME, organism-based; details: in vivo, 1 h; method in brief: as §2
Blood [14] = assay: Biodistribution in BALB/c mouse blood at 7.4 MBq, iv after 30 mins by gamma counting; type: ADME, organism-based; details: in vivo, 0.5 h; method in brief: as §2
Intestine = assay: Biodistribution in BALB/c mouse intestine at 7.4 MBq, iv after 10 mins by gamma counting; type: ADME, organism-based; details: in vivo; method in brief: as §2
Stomach [15] = assay: Biodistribution in BALB/c mouse stomach at 7.4 MBq, iv after 10 mins by gamma counting; type: ADME, organism-based; details: in vivo; method in brief: as §2
Heart [16] = assay: Drug uptake in Sprague-Dawley rat heart at 37 MBq, iv after 0.5 hrs by micro PET analysis; type: ADME, organism-based; details: in vivo
Method in brief: (§3)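 Rats received the tracer intravenously and were imaged by micro-PET in coronal view at 0.5 h and 1.0 h after injection.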

Heart [17] = assay: Drug uptake in Sprague-Dawley rat heart at 37 MBq, iv after 1 hr by micro PET analysis; type: ADME, organism-based; details: in vivo; method in brief: as §3
Blood [18] = assay: Biodistribution in BALB/c mouse blood at 7.4 MBq, iv after 120 mins by gamma counting; type: ADME, organism-based; details: in vivo, 2 h; method in brief: as §2
Liver = assay: Biodistribution in BALB/c mouse liver at 7.4 MBq, iv after 30 mins by gamma counting; type: ADME, organism-based; details: in vivo, 0.5 h; method in brief: as §2
Pancreas [19] = assay: Biodistribution in BALB/c mouse pancreas at 7.4 MBq, iv after 10 mins by gamma counting; type: ADME, organism-based; details: in vivo; method in brief: as §2
Spleen [20] = assay: Biodistribution in BALB/c mouse spleen at 7.4 MBq, iv after 10 mins by gamma counting; type: ADME, organism-based; details: in vivo; method in brief: as §2
Nucleic Acid [21] = assay: Ratio of drug level in BALB/c mouse heart to blood at 7.4 MBq, iv after 120 mins by gamma counter; type: ADME, organism-based; details: other tissue, 2 h; method in brief: as §1
Kidney [22] = assay: Biodistribution in BALB/c mouse kidney at 7.4 MBq, iv after 60 mins by gamma counting; type: ADME, organism-based; details: in vivo, 1 h; method in brief: as §2
Nucleic Acid [23] = assay: Ratio of drug level in BALB/c mouse heart to lung at 7.4 MBq, iv after 30 mins by gamma counter; type: ADME, organism-based; details: in vivo, 0.5 h; method in brief: as §1
Nucleic Acid [24] = assay: Ratio of drug uptake in rat H9c2 cells to mouse NIH3T3 cells after 0.5 to 2 hrs by gamma counting; type: ADME, cell-based
Blood [25] = assay: Biodistribution in BALB/c mouse blood at 7.4 MBq, iv after 60 mins by gamma counting; type: ADME, organism-based; details: in vivo, 1 h; method in brief: as §2
Nucleic Acid [26] = assay: Ratio of drug level in BALB/c mouse heart to liver at 7.4 MBq, iv after 10 mins by gamma counter; type: ADME, organism-based; details: in vivo; method in brief: as §1
Bone = assay: Biodistribution in BALB/c mouse bone at 7.4 MBq, iv after 30 mins by gamma counting; type: ADME, organism-based, Bone element; details: in vivo, 0.5 h; method in brief: as §2
[27] = Metabolic stability in human serum assessed as compound remaining at 0.37 MBq after 4 hrs by TLC analysis; type: ADME, cell-free; details: read-out: Stability
Method in brief: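 Analysed on ITLC-sg strips developed in methylene chloride:methanol (9:2 v/v), and the strips were scanned on an automatic TLC scanner.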

Nucleic Acid [28] = assay: Ratio of drug level in BALB/c mouse heart to liver at 7.4 MBq, iv after 60 mins by gamma counter; type: ADME, organism-based; details: in vivo, 1 h; method in brief: as §1

- Ratio (Nucleic Acid [1]): 4.36
- Drug uptake (Lung [2]): 7.69 % ID/g
- Ratio (Nucleic Acid [3]): 5.05
- Drug uptake (Kidney [4]): 36.05 % ID/g
- Drug uptake (Blood [5]): 0.64 % ID/g
- Drug uptake (Pancreas [6]): 5.96 % ID/g
- Drug uptake (Heart [7]): 35.23 % ID/g
- Drug uptake (Lung [8]): 4.01 % ID/g
- Drug uptake (Kidney [9]): 9.28 % ID/g
- Drug uptake (Spleen [10]): 1.23 % ID/g
- Drug uptake (Lung [11]): 5.55 % ID/g
- Drug uptake (Muscle tissue): 3.2 % ID/g
- Drug uptake (Stomach [12]): 2.49 % ID/g
- Drug uptake (Stomach [13]): 4.72 % ID/g
- Drug uptake (Blood [14]): 0.22 % ID/g
- Drug uptake (Intestine): 9.14 % ID/g
- Drug uptake (Stomach [15]): 3.75 % ID/g
- Drug uptake (Heart [16]): Active
- Drug uptake (Heart [17]): Active
- Drug uptake (Blood [18]): 0.24 % ID/g
- Drug uptake (Liver): 2.42 % ID/g
- Drug uptake (Pancreas [19]): 8.8 % ID/g
- Drug uptake (Spleen [20]): 3.35 % ID/g
- Ratio (Nucleic Acid [21]): > 102
- Drug uptake (Kidney [22]): 16.86 % ID/g
- Ratio (Nucleic Acid [23]): 3.71
- Ratio (Nucleic Acid [24]): 2
- Drug uptake (Blood [25]): 0.23 % ID/g
- Ratio (Nucleic Acid [26]): 11.08
- Drug uptake (Bone): 2.35 % ID/g
- remaining at 4 h, 0.37 MBq [27]: > 95%
- Ratio (Nucleic Acid [28]): 9.87
SMILES: [18F]CCOCC[P+](c1ccccc1)(c1ccccc1)c1ccccc1
